Screening data as filed in PubChem BioAssay.
A selection: hits, their analogues and other compounds. The true share with any hit is near 2.5%.
NadD block: inhibitors of Staphylococcus aureus NadD; purified NadD enzyme, colorimetric absorbance read-out; inhibition, % at 20 µM; 360,000 tested, 0.78% active; AID 602399; in the data active means inhibition above about 26%
MsrA inhibitor: inhibits bovine methionine sulfoxide reductase A; purified bovine MsrA, absorbance read-out; 360,000 tested, 0.75% active; inhibition, % at 15.5 µM; in the data active means inhibition above about 4.5%;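 further: 0% = vehicle wells with enzyme and 100% = reference inhibitor wells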
NR2E3 ag-1: NR2E3 (human) agonism; Q9Y5X4; 320,000 tested, 0.12% active; GST-NR2E3/biotin-RetCOR TR-FRET, 1536-well; AID 2300; inhibition of corepressor binding, % at 4.78 µM;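 active means percent inhibition above the cutoff of mean plus 3 SD of all tested compounds, set per screening campaign, cut at about 20% in these data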;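 further: 0% = DMSO wells and 100% = biotin wells as full block of FRET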
Target sequence (Q9Y5X4 whole entry, looked up): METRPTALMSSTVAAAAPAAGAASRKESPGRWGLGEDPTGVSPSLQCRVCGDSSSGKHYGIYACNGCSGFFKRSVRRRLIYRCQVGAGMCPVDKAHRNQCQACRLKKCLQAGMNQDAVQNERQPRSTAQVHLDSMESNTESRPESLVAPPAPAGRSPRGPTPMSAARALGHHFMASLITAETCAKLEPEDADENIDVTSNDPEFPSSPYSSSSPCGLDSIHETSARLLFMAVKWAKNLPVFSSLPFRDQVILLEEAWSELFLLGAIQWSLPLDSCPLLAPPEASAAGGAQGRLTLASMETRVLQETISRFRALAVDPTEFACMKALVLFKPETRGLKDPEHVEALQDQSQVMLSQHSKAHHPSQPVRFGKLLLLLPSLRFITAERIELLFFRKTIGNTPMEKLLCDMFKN
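Format: 1536-well format; test system: GST-NR2E3 and biotin-RetCOR proteins; read-out basis: percent inhibition of TR-FRET ratio; timing: 5 h incubation at 4 °C; detection: time-resolved FRET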
GalR3 antagonist: antagonists of human GalR3; HEK293 GalR3-CNG cAMP membrane potential fluorescence; galR3 body fused to GalR1 C-terminus; inhibition, % at 3 µM; 360,000 tested, 0.44% active;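 active means inhibition above the screen-wide average plus 3 SD, cut at about 13% in these data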;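 further: forskolin and galanin both at EC90 stimulate the cells; cAMP rise reported by CNG channel membrane potential dye signal; 0% = forskolin plus galanin with DMSO and 100% = forskolin alone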
Target sequence (O60755 1-299 limits assumed): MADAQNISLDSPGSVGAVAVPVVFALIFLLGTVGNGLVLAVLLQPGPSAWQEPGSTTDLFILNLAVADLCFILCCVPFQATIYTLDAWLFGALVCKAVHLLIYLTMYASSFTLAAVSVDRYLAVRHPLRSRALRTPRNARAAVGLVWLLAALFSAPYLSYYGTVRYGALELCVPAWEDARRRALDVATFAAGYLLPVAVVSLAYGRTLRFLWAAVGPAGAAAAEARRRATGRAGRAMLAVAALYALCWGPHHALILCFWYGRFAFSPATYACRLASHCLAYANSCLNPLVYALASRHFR
NR2E3 ag-2: agonists of human NR2E3 nuclear receptor; Q9Y5X4; CHO-S Gal4-NCOR/VP16-NR2E3 two-hybrid, luciferase; inhibition of corepressor binding, % at 3.98 µM; 360,000 tested, 0.35% active; AID 602229;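 active means inhibition above the mean of all tested compounds plus 3 SD, cut at about 70% in these data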;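 further: 0% = DMSO with NR2E3 transfected cells and 100% = cells lacking NR2E3 construct; higher means lower luciferase signal from less NR2E3 corepressor binding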
MsrA act: bovine methionine sulfoxide reductase A activation. AID 602163. 360,000 tested, 0.3% active. activation, % at 10.6 µM. purified bovine MsrA, absorbance read-out; in the data active means activation above about 7.5%;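 further: 0% = vehicle and 100% = reference activator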
NR2E3 ag confirm: NR2E3 agonism confirmed in two-hybrid assay | inhibition, % at 3.98 µM | CHO-S mammalian two-hybrid NR2E3-NCOR, luciferase luminescence | shares compounds with NR2E3 ag-2 | AID 624378 | 2,300 tested, 51% active;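 active means average inhibition above a cutoff equal to the mean inhibition of all tested compounds plus one SD, cut at about 70% in these data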;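 further: 0% = DMSO in NR2E3 cells and 100% = DMSO in cells lacking NR2E3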
VP16 counter: counter-screen for NR2E3 agonists: GAL4-VP16 reporter inhibitors | shares compounds with NR2E3 ag-2 | CHO-S GAL4-VP16 luciferase reporter, luminescence | inhibition, % at 3.98 µM | 2,300 tested, 29% active;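 active means mean inhibition above a cutoff equal to the average over all tested compounds plus one standard deviation, cut at about 70% in these data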;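 further: luciferase from a UAS reporter driven by GAL4-VP16 transactivation; 0% = DMSO with VP16-transfected cells and 100% = DMSO with cells lacking VP16; higher means less reporter light so more repression of VP16 activity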
NadD conf: confirmation of Staphylococcus aureus NadD inhibitors; shares compounds with NadD block; inhibition, % at 20 µM; 2,000 tested, 13% active; AID 624309; purified S. aureus NadD, colorimetric enzyme assay; in the data active means inhibition mostly above about 42%, no sharp cut-off; inactive means mostly below about 42%
GalR3 conf: GalR3 (human) antagonism, confirmation; shares compounds with GalR3 antagonist; HEK293 GalR3 CNG cAMP biosensor, membrane potential fluorescence; galR3 fused to GalR1 carboxy tail; challenged with forskolin and galanin at EC90; inhibition, % at 3 µM; 1,600 tested, 59% active; AID 652245;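 active means inhibition above the primary screen's cutoff, the mean inhibition of all screened compounds plus 3 SD, cut at about 13% in these data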;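 further: 0% = forskolin plus galanin and 100% = forskolin alone with DMSO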
CNG parental: counter-screen for GalR3 antagonists: nonspecific agonists in parental HEK-CNG cells. shares compounds with GalR3 antagonist. HEK293-CNG parental cells, cAMP membrane potential fluorescence; normalised: DMSO wells 0%, forskolin wells 100%. activation, % at 3 µM. 1,600 tested, 10% active; in the data active means activation above about 1.3%
Active calls of the source: *; · = no result shown.

SMILES | NadD block | MsrA inhibitor | NR2E3 ag-1 | GalR3 antagonist | NR2E3 ag-2 | MsrA act | NadD conf | others
CCOc1ccc(CCNC(=O)COC(=O)Cc2ccc(F)cc2)cc1OCC | -10 | 1 | 2 | -1 | 59 | -8 | · | NR2E3 ag confirm=22;VP16 counter=13
CC(=O)c1c(C)[nH]c(C(=O)OCC(=O)Nc2ccc(C)cc2[N+](=O)[O-])c1C | -1 | 2 | 5 | 13* | 82* | -9 | · | NR2E3 ag confirm=98*;VP16 counter=90*;GalR3 conf=107*;CNG parental=-1
CC(=O)Nc1ccc(S(=O)(=O)Oc2cccc(N3C(=O)C4CC=CCC4C3=O)c2)cc1 (stereo unspecified) | 3 | 0 | 4 | -3 | 12 | -1 | ·
O=c1[nH]n(-c2ccccc2Cl)c(=O)c2ccccc12 | -1 | 2 | 2 | -2 | -17 | -1 | ·
O=S(=O)(c1ccc(NC(=S)N/N=C/c2c3ccccc3cc3ccccc23)cc1)N1CCOCC1 | 34* | 4 | 0 | -4 | -16 | -4 | 28
COc1ccc(-c2noc(CCCCC(=O)N3CCN(c4cc(C)ccc4C)CC3)n2)cc1 | 10 | 1 | · | 97* | 99* | -5 | · | NR2E3 ag confirm=97*;VP16 counter=84*;GalR3 conf=105*;CNG parental=-1
CC(C)Nc1nc(NCCOc2ccccc2Cl)c2sc(-c3ccccc3)cc2n1 | 29 | -1 | · | -8 | 48 | -6 | · | NR2E3 ag confirm=18;VP16 counter=14
COc1ccc(-c2cccc(C3CC=CC4C3C(=O)N(Cc3ccccc3)C4c3ccc(C(F)(F)F)cc3)c2)cc1 (stereo unspecified) | 10 | -1 | -6 | -1 | -24 | -5 | ·
Cc1cc(N2CCN(c3nc4ccccc4s3)CC2)n2ncnc2n1 | -2 | -2 | 1 | 24* | 73* | -11 | · | NR2E3 ag confirm=94*;VP16 counter=76*;GalR3 conf=37*;CNG parental=0
Cn1nc(C(C)(C)C)cc1C(=O)NCc1cc(F)cc2c1OCOC2 | -1 | -1 | -1 | 95* | 78* | 0 | · | NR2E3 ag confirm=95*;VP16 counter=77*;GalR3 conf=111*;CNG parental=0
CCC(C)NCCCOc1c(C)cc(C)cc1Br (stereo unspecified) | -5 | 0 | 1 | -1 | -6 | -3 | ·
Cn1nc(C(C)(C)C)cc1C(=O)NCc1ccc(N2CCCC2=O)cc1 | -5 | 1 | 2 | 98* | 92* | -2 | · | NR2E3 ag confirm=96*;VP16 counter=87*;GalR3 conf=104*;CNG parental=0
CC(CN1CCN(CCOCCO)CC1)CN1c2ccccc2Sc2ccc(Cl)cc21 (stereo unspecified) | -7 | 0 | · | -7 | 49 | 4 | · | NR2E3 ag confirm=26;VP16 counter=7
CCCCCCCCCC[n+]1cccc2c3ccccc3ccc21 | 12 | 0 | · | 50* | 96* | 4 | · | NR2E3 ag confirm=100*;VP16 counter=94*;GalR3 conf=51*;CNG parental=8.2*
COn1c(SCc2ccc(Cl)cc2)nc2ccccc2c1=O | 3 | 0 | 1 | -5 | -12 | -1 | ·
O=C(Nc1ccccc1O)C(c1ccccc1)c1ccccc1 | -7 | 1 | 2 | 55* | 70 | -2 | · | NR2E3 ag confirm=83*;VP16 counter=72*;GalR3 conf=92*;CNG parental=-2
O=C(Nc1cc(Br)ccc1O)c1cc(-c2ccco2)on1 | 29* | 2 | 8 | -12 | -4 | -4 | 11
O=C1c2ccccc2-c2nc3ncnn3c(-c3ccccc3Cl)c21 | -2 | 0 | 1 | 2 | -21 | -4 | ·
O=C(/C=C/c1ccc(F)cc1)Nc1ccc(S(=O)(=O)Nc2ncccn2)cc1 | -1 | 1 | -1 | 3 | 16 | -8 | ·
Cn1c(N)c(C#N)c(-c2ccccc2)c(C#N)c1=O | -3 | 2 | · | -6 | 5 | -2 | ·
Cc1ccc(NS(=O)(=O)c2ccc3c(c2)NC(=O)CCS3)cc1C | 6 | 0 | -1 | -8 | 54 | -1 | · | NR2E3 ag confirm=-2;VP16 counter=22
O=C(/C(C=Nc1cccc(C(F)(F)F)c1)=C(/O)c1ccco1)C(F)(F)F | -2 | 2 | -3 | -3 | -16 | -4 | ·
COCCNC(=O)C1Nc2ccc(C(F)(F)F)cc2C2C=CCC12 (stereo unspecified) | -2 | -1 | 3 | -6 | -3 | -2 | ·
CSc1ccc(C(=O)C2CCCN(C(=O)CCc3c(C)nn(C)c3C)C2)cc1 (stereo unspecified) | -4 | 1 | 3 | 86* | 56 | -4 | · | NR2E3 ag confirm=45;VP16 counter=43;GalR3 conf=95*;CNG parental=0
CN(C)c1ccc(C=c2c3ccccc3n3c2c2c([n+]3C)CCCC2)cc1 | -1 | 2 | · | 81* | 96* | -2 | · | NR2E3 ag confirm=100*;VP16 counter=91*;GalR3 conf=89*;CNG parental=-2
SMILES | NadD block | MsrA inhibitor | NR2E3 ag-1 | GalR3 antagonist | NR2E3 ag-2 | MsrA act | NadD conf | others
Cc1cc(C)nc(SCC(=O)Nc2ccnc3ccccc23)n1 | 0 | -2 | 1 | 55* | 84* | -2 | · | NR2E3 ag confirm=92*;VP16 counter=83*;GalR3 conf=121*;CNG parental=0
Cc1cc(C)nc(/N=C(\N)Nc2ccc(OCCC(C)C)cc2)n1 | -7 | 0 | 3 | 45* | 53 | -2 | · | NR2E3 ag confirm=70;VP16 counter=58;GalR3 conf=30*;CNG parental=6.2*
O=C(N/N=C/c1ccc(-c2ccc(Cl)c(C(=O)O)c2)o1)c1cc2c(ccc3ccccc32)o1 | 39* | 3 | 6 | -5 | 6 | -9 | 52*
NC(=O)c1ccc(N2CCN(S(=O)(=O)c3ccccc3)CC2)c([N+](=O)[O-])c1 | 1 | 0 | 2 | 32* | 74* | 4 | · | NR2E3 ag confirm=87*;VP16 counter=69;GalR3 conf=116*;CNG parental=-1
Cc1ccccc1-c1cc(C(=O)Nc2sc(C(=O)OC(C)C)c(C)c2C#N)c2ccccc2n1 | 74* | -1 | -3 | 71* | 92* | -7 | 27 | NR2E3 ag confirm=100*;VP16 counter=88*;GalR3 conf=100*;CNG parental=1
COc1cc(/C=C(/NC(=O)c2ccccc2)C(=O)N2CCN(C)CC2)c([N+](=O)[O-])cc1OC | -2 | 2 | 3 | 2 | -7 | -1 | ·
NC(=O)N/N=C/c1ccccc1OC(=O)c1cc2ccccc2oc1=O | -7 | 3 | 3 | 1 | -21 | -3 | ·
C=CCC1(CC=C)CCCN1C(=O)c1cc(COc2cncc(Cl)c2)on1 | 3 | 0 | 0 | 45* | 90* | 0 | · | NR2E3 ag confirm=87*;VP16 counter=69;GalR3 conf=62*;CNG parental=1
